Measurements as given in BindingDB's records for doi:10.1016/j.bmcl.2007.10.100 (Columbia University, 2008).
Peptide text beside a SMILES is read from it. * marks the point of attachment. Cbz = O=C(OCc1ccccc1)*

Assays:
Transcription factor p65 = Transcription factor p65 (Human, UniProt Q04206); experiment: Inhibition of TNF-alpha-stimulated human NF-kappaB p65 RelA subunit nuclear translocation in HUVEC
Method in brief: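 HUVEC (fewer than 8 passages) were seeded at 3,000 cells/well. Compounds were added in 8-point series, either from 10 µM final in media with 0.33% DMSO diluted 1:3, or from 8 µM diluted 1:2. After 3.5 h with compound, cells were stimulated with […] for 30 min. Cells were then fixed, permeabilized, stained with Hoechst and with anti-p65 plus an Alexa 647 secondary, and imaged automatically. IC50 is from curve fitting of one experiment run in triplicate, with BAY 11-7082 as the positive control.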

[1] = Induction of human IkappaBalpha stabilization in OCI-Ly3 cells by green light emiting IkappaBalpha-fused luciferase reporter gene assay
[2] = Induction of human IkappaBalpha stabilization in OCI-Ly3 cells assessed as ratio of green light emiting IkappaBalpha-fused luciferase expression to red light emiting native luciferase expression

Chain of Transcription factor p65 (Q04206 whole entry): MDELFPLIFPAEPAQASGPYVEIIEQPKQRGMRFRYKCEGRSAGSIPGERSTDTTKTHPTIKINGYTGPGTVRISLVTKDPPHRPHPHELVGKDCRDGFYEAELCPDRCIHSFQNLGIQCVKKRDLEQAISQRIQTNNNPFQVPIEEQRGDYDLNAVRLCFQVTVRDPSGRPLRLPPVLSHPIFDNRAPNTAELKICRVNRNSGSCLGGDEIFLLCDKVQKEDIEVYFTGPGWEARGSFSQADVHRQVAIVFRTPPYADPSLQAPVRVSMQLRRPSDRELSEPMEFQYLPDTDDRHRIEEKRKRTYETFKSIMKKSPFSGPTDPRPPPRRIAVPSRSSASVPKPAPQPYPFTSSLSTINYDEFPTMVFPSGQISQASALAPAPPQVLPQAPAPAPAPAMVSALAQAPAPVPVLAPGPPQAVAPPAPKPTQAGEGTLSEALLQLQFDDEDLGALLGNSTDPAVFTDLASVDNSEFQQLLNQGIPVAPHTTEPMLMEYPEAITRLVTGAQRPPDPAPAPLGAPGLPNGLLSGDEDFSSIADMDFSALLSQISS

COc1cc2cccnc2c2c1-c1cc(C)ccc1S(=O)(=O)N2
IC50 (Transcription factor p65): 1.2 µM
EC50 [1]: 1.3 µM
EC50 [2]: 1.6 µM

COc1ccc2c(c1)-c1ccc3ccc(C)nc3c1NS2(=O)=O
IC50 (Transcription factor p65): 2.5 µM
EC50 [1]: 3.7 µM
EC50 [2]: 3.4 µM

Cc1ccc([N+](=O)[O-])cc1S(=O)(=O)Nc1cccc2cccnc12
IC50 (Transcription factor p65): 1.6 µM
EC50 [1]: 1 µM
EC50 [2]: > 10 µM

COc1cc(NS(=O)(=O)c2ccc(C)cc2N)c2ncccc2c1
IC50 (Transcription factor p65): 1 µM
EC50 [1]: 4 µM
EC50 [2]: 4 µM

O=S1(=O)Nc2c(ccc3cccnc23)-c2cc(F)ccc21
IC50 (Transcription factor p65): 1.7 µM
EC50 [1]: 4.1 µM
EC50 [2]: 12 µM

COc1cc(NS(=O)(=O)c2ccc(C)cc2)c2nc(C)ccc2c1
IC50 (Transcription factor p65): > 10 µM
EC50 [1]: 20 µM
EC50 [2]: 20 µM

CC(C)C[C@@H](C=O)NC(=O)[C@H](CC(C)C)NC(=O)[C@H](CC(C)C)NC(=O)OCc1ccccc1 [{1-[(S)-(S)-1-((S)-1-Formyl-3-methyl-butylcarbamoyl)-3-methyl-butylcarbamoyl]-3-methyl-butyl}-carbamic acid benzyl ester] (Cbz-Leu-Leu-Leu-aldehyde)
EC50 [1]: 1 µM
EC50 [2]: 5.2 µM

Cc1ccc2cccc(NS(=O)(=O)c3ccc(Cl)s3)c2n1
IC50 (Transcription factor p65): 1 µM
EC50 [1]: 1.4 µM
EC50 [2]: 2.1 µM

O=S(=O)(Nc1cccc2cccnc12)c1cccs1
IC50 (Transcription factor p65): 3.6 µM
EC50 [1]: 5.3 µM
EC50 [2]: 9 µM

O=S(=O)(Nc1cccc2cccnc12)c1ccc(Br)s1
IC50 (Transcription factor p65): 1.1 µM
EC50 [1]: 5.9 µM
EC50 [2]: 6.8 µM

Cc1ccc2cccc(NS(=O)(=O)c3ccc(C(F)(F)F)cc3[N+](=O)[O-])c2n1
IC50 (Transcription factor p65): 1.1 µM
EC50 [1]: 10 µM
EC50 [2]: 3.6 µM

O=S(=O)(Nc1cccc2cccnc12)c1ccc(Cl)s1
IC50 (Transcription factor p65): 1.3 µM
EC50 [1]: 2.7 µM
EC50 [2]: 2.7 µM

COc1cc(NS(=O)(=O)c2ccc(C)cc2N)c2nc(C)ccc2c1
EC50 [1]: 9.4 µM
EC50 [2]: 3 µM

O=[N+]([O-])c1ccc(S(=O)(=O)Nc2cccc3cccnc23)cc1
IC50 (Transcription factor p65): 1.5 µM
EC50 [1]: 6.5 µM
EC50 [2]: 17 µM

COc1ccc2c(c1)-c1ccc3cccnc3c1NS2(=O)=O
IC50 (Transcription factor p65): 1 µM
EC50 [1]: 1.3 µM
EC50 [2]: 1.4 µM

Cc1ccc2cccc(NS(=O)(=O)c3ccccc3N)c2n1
IC50 (Transcription factor p65): 2.8 µM
EC50 [1]: 8 µM
EC50 [2]: 8 µM

COc1cnc2c3c(ccc2c1)-c1ccccc1S(=O)(=O)N3
IC50 (Transcription factor p65): 2.5 µM

Cc1ccc2ccc3c(c2n1)NS(=O)(=O)c1ccc(C(F)(F)F)cc1-3
IC50 (Transcription factor p65): 1.2 µM
EC50 [1]: 8.9 µM
EC50 [2]: 7.2 µM

COc1cc(NS(=O)(=O)c2ccc(C)cc2[N+](=O)[O-])c2ncccc2c1
IC50 (Transcription factor p65): 2.1 µM
EC50 [1]: 6.8 µM
EC50 [2]: 7.6 µM

O=S1(=O)Nc2c(ccc3cccnc23)-c2ccccc21 [5H-quinolino[8,7-c][1,2]benzothiazine 6,6-dioxide]
IC50 (Transcription factor p65): 1 µM
EC50 [1]: 2.2 µM
EC50 [2]: 2.6 µM

Cc1ccc2cccc(NS(=O)(=O)c3cc([N+](=O)[O-])ccc3C)c2n1
EC50 [1]: > 20 µM
EC50 [2]: > 57 µM

Cc1ccc2cccc(NS(=O)(=O)c3cccc([N+](=O)[O-])c3)c2n1
IC50 (Transcription factor p65): 0.9 µM
EC50 [1]: 6 µM
EC50 [2]: 13 µM

O=[N+]([O-])c1cc(C(F)(F)F)ccc1S(=O)(=O)Nc1cccc2cccnc12
IC50 (Transcription factor p65): 3.7 µM
EC50 [1]: 3.6 µM
EC50 [2]: 20 µM

Cc1ccc2cccc(NS(=O)(=O)c3ccc(Br)s3)c2n1
IC50 (Transcription factor p65): 1.4 µM
EC50 [1]: 6.1 µM
EC50 [2]: 6.4 µM

Cc1ccc2c(c1)-c1ccc3cccnc3c1NS2(=O)=O
IC50 (Transcription factor p65): 0.6 µM
EC50 [1]: 0.5 µM
EC50 [2]: 0.8 µM

O=S1(=O)Nc2c(ccc3cccnc23)-c2cc(Cl)ccc21
IC50 (Transcription factor p65): 1.1 µM
EC50 [1]: 1.1 µM
EC50 [2]: 11 µM

O=S1(=O)Nc2c(ccc3cccnc23)-c2cc(C(F)(F)F)ccc21
IC50 (Transcription factor p65): 1 µM
EC50 [1]: 0.7 µM
EC50 [2]: 1 µM

Cc1ccc2cccc(NS(=O)(=O)c3ccccc3[N+](=O)[O-])c2n1
IC50 (Transcription factor p65): 3.8 µM
EC50 [1]: 6.8 µM
EC50 [2]: 8 µM

Cc1cnc2c3c(ccc2c1)-c1ccccc1S(=O)(=O)N3
EC50 [1]: 7 µM
EC50 [2]: 10 µM

COc1cc2ccc(C)nc2c2c1-c1cc(C)ccc1S(=O)(=O)N2
IC50 (Transcription factor p65): 0.9 µM
EC50 [1]: 1.4 µM
EC50 [2]: 2.3 µM

Cc1ccc2ccc3c(c2n1)NS(=O)(=O)c1ccc(O)cc1-3
IC50 (Transcription factor p65): 10 µM
EC50 [1]: 8 µM
EC50 [2]: 11 µM

O=[N+]([O-])c1ccccc1S(=O)(=O)Nc1cccc2cccnc12 [2-nitro-N-quinolin-8-yl-benzenesulfonamide]
IC50 (Transcription factor p65): 3.2 µM
EC50 [1]: 11 µM
EC50 [2]: 12 µM

O=S(=O)(Nc1cccc2cccnc12)c1ccccc1 [N-(quinolin-8-yl)benzenesulfonamide]
IC50 (Transcription factor p65): > 10 µM
EC50 [1]: 17 µM
EC50 [2]: 20 µM

COc1cc(NS(=O)(=O)c2ccc(C)cc2[N+](=O)[O-])c2nc(C)ccc2c1
EC50 [1]: > 10 µM
EC50 [2]: > 57 µM

COc1ccc(S(=O)(=O)Nc2cccc3ccc(C)nc23)c([N+](=O)[O-])c1
IC50 (Transcription factor p65): 1 µM

Cc1ccc(S(=O)(=O)/C=C/C#N)cc1 [BAY-11-7082]
IC50 (Transcription factor p65): 3 µM

Nc1ccccc1S(=O)(=O)Nc1cccc2cccnc12
IC50 (Transcription factor p65): 2 µM
EC50 [1]: 11 µM
EC50 [2]: 8.5 µM
